Measured values as given in ChEMBL document CHEMBL3272018, “Synthesis of aziridinylallylaminophosphine oxides and sulfides as potential adjuvant cancer chemotherapeutic agents” (J Med Chem, 1976).
The source made the active and inactive calls. The calls are words filed in the database; no cut-off is given here.

What was measured:
W256 [1] = assay: Antitumor activity against rat Walker 256 cells intramuscularly allografted in rat assessed as tumor growth inhibition; type: functional; details: W256, im
Outline: (§1)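 Dosed once daily for 5 days. Response is tumor progression in treated (T) versus untreated control (C) animals, expressed as T/C percentage. Host weight change is reported as the average net weight change of the test group minus that of the controls, in grams.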

W256 [2] = assay: Antitumor activity against rat Walker 256 cells intramuscularly allografted in rat assessed as survival rate at 1.56 mg/kg, qd administered for 5 days; type: functional, organism-based; design: dose 1.56 mg/kg
Outline: (§2)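 Rats bearing Walker 256 carcinoma as a solid tumor; lines 1-8 use a cytoxan-resistant Walker 256 subline. Dosed once daily for 5 days. Treated (T) and untreated control (C) groups are compared, and the response is given as T/C percentage, reflecting increase in survival time. Host weight change is the average weight change of the test group minus that of the controls, in grams.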

Rattus norvegicus [3] = assay: Toxicity in rat allografted with rat Walker 256 cells intramuscularly assessed as change in body weight at 3.12 mg/kg, qd administered for 5 days; type: organism-based; design: dose 3.12 mg/kg, route intramuscular; details: in vivo, im, 120 h
Outline: (§3)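 Walker 256 carcinoma solid-tumour system in rats (parent line, or the line resistant to cytoxan). Dosing was one injection per day for 5 days. Toxicity was taken as the average net body-weight change of the treated group minus the average net weight change of the untreated tumour-bearing controls, in grams.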

W256 [4] = assay: Antitumor activity against rat Walker 256 cells intramuscularly allografted in rat assessed as survival rate at 0.23 mg/kg, qd administered for 5 days; type: functional, organism-based; design: dose 0.23 mg/kg; outline: as §2
W256 [5] = assay: Antitumor activity against rat Walker 256 cells intramuscularly allografted in rat assessed as survival rate at 3.12 mg/kg, qd administered for 5 days; type: functional, organism-based; design: dose 3.12 mg/kg; outline: as §2
W256 [6] = assay: Antitumor activity against rat Walker 256 cells intramuscularly allografted in rat assessed as survival rate at 0.47 mg/kg, qd administered for 5 days; type: functional, organism-based; design: dose 0.47 mg/kg; outline: as §2
Rattus norvegicus [7] = assay: Toxicity in rat allografted with rat Walker 256 cells intramuscularly assessed as mortality at 12 mg/kg administered as single dose; type: organism-based; design: dose 12 mg/kg, route intramuscular; details: in vivo, im
Outline: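 Walker 256 solid-tumour system in rats. A single dose level of 12.0 mg/kg was given as one injection. Toxic deaths were recorded, and tumour presence was checked when the animals were sacrificed.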

W256 [8] = assay: Antitumor activity against rat Walker 256 cells intramuscularly allografted in rat assessed as tumor growth inhibition at 1.56 mg/kg, qd administered for 5 days relative to control; type: functional; details: W256, im, 120 h, route intramuscular, read-out: TGI; outline: as §1
W256 [9] = assay: Antitumor activity against rat Walker 256 cells intramuscularly allografted in rat assessed as tumor growth inhibition at 0.47 mg/kg, qd administered for 5 days relative to control; type: functional; details: W256, im, 120 h, route intramuscular, read-out: TGI; outline: as §1
W256 [10] = assay: Antitumor activity against rat Walker 256 cells intramuscularly allografted in rat assessed as tumor growth inhibition at 0.78 mg/kg, qd administered for 5 days relative to control; type: functional; details: W256, im, 120 h, route intramuscular, read-out: TGI; outline: as §1
Rattus norvegicus [11] = assay: Toxicity in rat allografted with rat Walker 256 cells intramuscularly assessed as change in body weight at 6.25 mg/kg, qd administered for 5 days; type: organism-based; design: dose 6.25 mg/kg, route intramuscular; details: in vivo, im, 120 h; outline: as §3
W256 [12] = assay: Antitumor activity against rat Walker 256 cells intramuscularly allografted in rat assessed as tumor incidence at 12 mg/kg administered as single dose; type: functional, organism-based; design: dose 12 mg/kg
Outline: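 Walker 256 solid tumour in rats, given one injection at 12.0 mg/kg. Tumours and toxic deaths were recorded at sacrifice.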

Rattus norvegicus [13] = assay: Toxicity in rat allografted with rat Walker 256 cells intramuscularly assessed as change in body weight at 0.47 mg/kg, qd administered for 5 days; type: organism-based; design: dose 0.47 mg/kg, route intramuscular; details: in vivo, im, 120 h; outline: as §3
W256 [14] = assay: Antitumor activity against rat Walker 256 cells intramuscularly allografted in rat assessed as tumor growth inhibition at 0.23 mg/kg, qd administered for 5 days relative to control; type: functional; details: W256, im, 120 h, route intramuscular, read-out: TGI; outline: as §1
[15] = Toxicity in rat allografted with rat Walker 256 cells intramuscularly; type: organism-based
[16] = Therapeutic index, ratio of LD50 for rat allografted with rat Walker 256 cells to ED10 for antitumor activity against rat Walker 256 cells intramuscularly allografted in rat; type: cell-based; details: read-out: TI
Outline: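 Therapeutic index is LD50/ED10 in the Walker 256 solid tumour system. ED10 is the dose giving a 10% tumour weight reduction, with values extrapolated from dose-response data.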

W256 [17] = assay: Antitumor activity against rat Walker 256 cells intramuscularly allografted in rat assessed as tumor growth inhibition at 6.25 mg/kg, qd administered for 5 days relative to control; type: functional; details: W256, im, 120 h, route intramuscular, read-out: TGI
Outline: (§4)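 Walker 256 carcinoma grown as a solid tumour in rats, with one injection daily for 5 days. Response is given as T/C %, the treated-group measure over the untreated-control tumour measure; a smaller value means more activity. Host toxicity is the mean net weight change of treated minus control animals, in grams.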

W256 [18] = assay: Antitumor activity against rat Walker 256 cells intramuscularly allografted in rat assessed as survival rate at 0.78 mg/kg, qd administered for 5 days; type: functional, organism-based; design: dose 0.78 mg/kg; outline: as §2
Rattus norvegicus [19] = assay: Toxicity in rat allografted with rat Walker 256 cells intramuscularly assessed as change in body weight at 0.78 mg/kg, qd administered for 5 days; type: organism-based; design: dose 0.78 mg/kg, route intramuscular; details: in vivo, im, 120 h; outline: as §3
W256 [20] = assay: Antitumor activity against rat Walker 256 cells intramuscularly allografted in rat assessed as tumor growth inhibition at 3.12 mg/kg, qd administered for 5 days relative to control; type: functional; details: W256, im, 120 h, route intramuscular, read-out: TGI; outline: as §4
W256 [21] = assay: Antitumor activity against rat Walker 256 cells intramuscularly allografted in rat assessed as survival rate at 6.25 mg/kg, qd administered for 5 days; type: functional, organism-based; design: dose 6.25 mg/kg; outline: as §2
Rattus norvegicus [22] = assay: Toxicity in rat allografted with rat Walker 256 cells intramuscularly assessed as change in body weight at 0.23 mg/kg, qd administered for 5 days; type: organism-based; design: dose 0.23 mg/kg, route intramuscular; details: in vivo, im, 120 h; outline: as §3
Rattus norvegicus [23] = assay: Toxicity in rat allografted with rat Walker 256 cells intramuscularly assessed as change in body weight at 1.56 mg/kg, qd administered for 5 days; type: organism-based; design: dose 1.56 mg/kg, route intramuscular; details: in vivo, im, 120 h; outline: as §3

## C=CCN(CC=C)P(=O)(N(CC=C)CC=C)N1CC1C (stereo not drawn)
W256 [1]
  ED10: 0.62 mg/kg
W256 [2]
  Activity: Active
Rattus norvegicus [3]
  Activity: -15 g
W256 [4]
  Activity: Active
W256 [5]
  Activity: Active
W256 [6]
  Activity: Active
Rattus norvegicus [7]
  Activity: Non-toxic
W256 [8]
  inhibition in vivo at 1.56 mg/kg: 2%
W256 [9]
  inhibition in vivo at 0.47 mg/kg: 2%
W256 [10]
  inhibition in vivo at 0.78 mg/kg: 4%
Rattus norvegicus [11]
  Activity: -28 g
W256 [12]
  Activity: Active
Rattus norvegicus [13]
  Activity: -15 g
W256 [14]
  inhibition in vivo at 0.23 mg/kg: 33%
[15]
  LD50: 75 mg/kg
[16]
  selectivity ratio: 125
W256 [17]
  inhibition in vivo at 6.25 mg/kg: 3%
W256 [18]
  Activity: Active
Rattus norvegicus [19]
  Activity: -8 g
W256 [20]
  inhibition in vivo at 3.12 mg/kg: 1%
W256 [21]
  Activity: Active
Rattus norvegicus [22]
  Activity: -3 g
Rattus norvegicus [23]
  Activity: -22 g
